In the library only some 1.9% were active in any assay of this set; here they are far more common.
IMP-1 inhibitor = inhibitors of Pseudomonas aeruginosa IMP-1 metallo-beta-lactamase | inhibition, % at 5.6 µM | 290,000 compounds, 0.45% hits | purified IMP-1, nitrocefin hydrolysis, epi-absorbance fluorescence;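 active means inhibition above the mean plus 3 SD of all compounds in the same screening run, cut at about 4.5% in these data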;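 further: 0% = IMP-1 with DMSO and 100% = DMSO wells lacking enzyme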
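System: purified recombinant IMP-1 beta-lactamase. Medium: Zinc- and detergent-supplemented HEPES buffer, pH 7.1. Compound: one 5.6 µM dose […]. Schedule: 15 min preincubation plus 25 min reaction at 25 °C. Technique: Epi-absorbance fluorescence, 480 nm excitation, 530 nm emission.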
core dimer inh = blocks dimerization of HCV core protein; TR-FRET GST/Flag-core106 dimerization, 1536-well; inhibition, % at 5 µM; 300,000 compounds, 0.33% hits; AID 1899;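 active means inhibition above the mean of all tested compounds plus 3 SD, set per screening campaign, cut at about 45% in these data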
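Material: GST/Flag-tagged HCV core106 proteins. Incubation: 4 h, 22.5 °C incubation. Read-out basis: inhibition (%) from 671 over 617 nm ratio. Measured by: TR-FRET, excitation 340 nm, emission 617 and 671 nm.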
NadD inh = inhibitors of Staphylococcus aureus NadD | purified NadD enzyme, colorimetric absorbance read-out | inhibition, % at 20 µM | 360,000 compounds, 0.78% hits; in the data active means inhibition above about 26%
VIM-2 inh = inhibitors of Pseudomonas aeruginosa VIM-2 metallo-beta-lactamase. purified VIM-2, nitrocefin hydrolysis, epi-absorbance fluorescence. inhibition, % at 5.6 µM. 290,000 compounds, 0.89% hits;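 active means inhibition above the mean of all tested compounds plus 3 SD, cutoff set per screening run, cut at about 7.5% in these data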;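 further: red hydrolysis product quenches plate fluorescence so inhibitors raise well fluorescence; 0% = enzyme with DMSO and 100% = DMSO without enzyme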
VIM-2 confirm = VIM-2 inhibition, confirmation assay. shares compounds with IMP-1 inhibitor. AID 1860. purified VIM-2 enzyme, nitrocefin absorbance. inhibition, % at 5.6 µM. 200 compounds, 73% hits; in the data active means inhibition above about 8%;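 further: 0% = enzyme with vehicle and 100% = no enzyme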
TEM-1 inh 2 = blocks E. coli TEM-1 beta-lactamase, VIM-2 IMP-1 counter-screen; shares compounds with IMP-1 inhibitor; nitrocefin absorbance inhibition; inhibition, % at 5.6 µM; 200 compounds, 50% hits; AID 2184; in the data active means inhibition above about 0.66%
Target sequence (P62593 whole entry, looked up): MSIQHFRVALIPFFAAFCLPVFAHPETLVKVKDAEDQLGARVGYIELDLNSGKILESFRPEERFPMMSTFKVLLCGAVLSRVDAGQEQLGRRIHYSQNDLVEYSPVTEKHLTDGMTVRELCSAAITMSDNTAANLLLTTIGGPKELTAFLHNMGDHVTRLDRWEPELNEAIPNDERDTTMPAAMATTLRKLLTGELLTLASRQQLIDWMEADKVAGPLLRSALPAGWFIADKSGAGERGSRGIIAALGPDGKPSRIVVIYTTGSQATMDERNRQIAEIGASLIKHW
IMP-1 confirm = confirmation of P. aeruginosa IMP-1 metallo-beta-lactamase inhibitors | shares compounds with IMP-1 inhibitor | purified IMP-1 enzyme, absorbance substrate hydrolysis | inhibition, % at 5.6 µM | 200 compounds, 60% hits; in the data active means inhibition above about 4.9%;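 further: 0% = enzyme with vehicle and 100% = vehicle without enzyme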
An asterisk follows results filed as active; . = no result shown.

SMILES | IMP-1 inhibitor | core dimer inh | NadD inh | VIM-2 inh | VIM-2 confirm | TEM-1 inh 2 | IMP-1 confirm
COc1ccc(OCC(O)CNC(=O)Nc2ccccc2)cc1 (stereo not drawn) | 2.8 | -0.3 | -0.7 | 3.0 | . | . | .
CC(Sc1nc2ccccc2c(=O)n1CC1CCCO1)C(=O)Nc1ccc(S(N)(=O)=O)cc1 (stereo not drawn) | . | -4.1 | 5.6 | . | . | . | .
COc1cc(C(c2c(C(=O)O)[nH]c3ccccc23)c2c(C(=O)O)[nH]c3ccccc23)ccc1OCc1ccccc1 | -0.9 | 36.4 | 24.3 | -0.5 | . | . | .
CCOC(=O)C(=CNc1cc(OC)ccc1-n1cccc1)C(=O)OCC | -2.8 | 3.2 | -6.9 | -2.8 | . | . | .
O=C(COC(=O)CN1C(=O)NC2(CCCC2)C1=O)NCc1ccc(Cl)cc1Cl | . | . | -0.7 | . | . | . | .
CC(=O)N(c1cccc(C)c1)C1SC(=O)N(c2ccccc2)C1=O (stereo not drawn) | 12.0* | -2.8 | 1.3 | 8.3* | 9.0* | -5.2 | 17.8*
CC(C)OC(=O)C1Cc2ccccc2CN1S(=O)(=O)c1cccs1 (stereo not drawn) | -0.9 | 13.1 | -0.2 | 1.9 | . | . | .
Cc1ccc(NC(=O)CCNC(=O)c2ccco2)cc1Cl | -2.4 | 5.7 | -3.0 | -2.7 | . | . | .
O=C1CC(c2ccccc2Oc2cccc(Cl)c2)C(n2cncn2)C(=O)C1C1NCCc2ccccc21 (stereo not drawn) | -1.8 | 0.2 | 10.3 | -1.1 | . | . | .
COc1ccc(C(=O)N/N=C/c2sc(N3CCOCC3)nc2-c2ccccc2)cc1OC | -3.6 | -12.5 | -0.5 | -3.6 | . | . | .
O=C(CC(SCc1ccco1)c1ccc(O)cc1)c1cccs1 (stereo not drawn) | 16.1* | 1.2 | -6.8 | 7.7 | 9.2* | -4.0 | -0.2
CCc1cc(=O)oc2cc(C)c(CN3CCCCC3)c(O)c12 | 18.5* | 16.0 | 19.7 | 13.4* | 4.4 | -4.8 | -0.6
O=c1cc[nH]c2c1ccc1cccnc12 | . | -10.5 | -2.4 | . | . | . | .
CC1CC(C)CN(C(=O)C(C)N(C)CC(=O)Nc2ccc(Cl)cc2)C1 (stereo not drawn) | -2.1 | 1.4 | -1.6 | -3.0 | . | . | .
CCOC(=O)NC(=O)/C(C#N)=C\Nc1sccc1C(=O)OC | 9.1* | -0.4 | 4.2 | 7.7* | 5.5 | -4.0 | -1.4
CCN(CC)c1ccc(/C=C(\C#N)C(=O)NCc2ccco2)cc1 | 5.3* | -10.1 | . | 18.0* | -3.0 | -5.6 | -3.7
Cc1ccc2c(c1)c(N=Nc1cccc(C(=O)O)c1)c(O)n2C | 0.4 | -20.9 | 1.7 | -1.3 | . | . | .
Cn1c2ccccc2c2cc(C(=O)NNS(=O)(=O)c3ccc(F)cc3)sc21 | 5.0* | 32.3 | 15.4 | 7.1 | -0.7 | -5.6 | -2.2
O=C(COC(=O)C1=NN(c2ccccc2)C(=O)CC1)NCc1ccccc1Cl | . | . | 0.8 | . | . | . | .
Cc1ccc(CN2C(=O)CSC2c2ccc(F)cc2)cc1 (stereo not drawn) | -2.8 | 2.7 | -7.2 | 1.1 | . | . | .
COc1cccc(-c2c(NC(=O)c3ccco3)oc3ccccc3c2=O)c1 | -2.3 | -6.4 | 5.1 | -2.7 | . | . | .
CC(C)=CCC/C(C)=C/CNC(=O)C[C@H]1C[C@H](C(=O)N2CCOCC2)[C@@]2(C)c3[nH]c4cc(-c5ccco5)ccc4c3CCN2C1=O | . | . | -4.0 | . | . | . | .
O=C(CSc1nc2nc(-c3cccs3)cc(C(F)(F)F)c2c(=O)[nH]1)C(F)(F)F | 4.9* | -1.4 | 3.6 | 21.6* | 26.4* | -2.8 | 2.8
O=C(O)C1Sc2[nH]c(=O)sc2C2c3ccc(O)cc3OC(=O)C12 (stereo not drawn) | 8.6* | -7.4 | 2.5 | 7.9* | 4.6 | -4.7 | 3.9
COc1ccc(/C=C2\SC(=O)NC2=S)cc1OC | 6.8* | -6.9 | 0.0 | 11.9* | 3.4 | -8.9 | -4.7
SMILES | IMP-1 inhibitor | core dimer inh | NadD inh | VIM-2 inh | VIM-2 confirm | TEM-1 inh 2 | IMP-1 confirm
CCn1c2ccccc2c2nc3cc(OC)c(OC)cc3nc21 | -1.0 | 0.0 | -8.4 | 2.8 | . | . | .
Cc1nc(SCC(=O)Nc2ccccc2C(F)(F)F)c(C#N)c(C)c1CC(=O)c1ccc(Br)cc1 | -3.4 | 7.3 | . | -2.1 | . | . | .
O=C1CC(NCc2ccc3c(c2)OCO3)C(=O)N1CCc1ccccc1 (stereo not drawn) | 42.0* | -2.7 | 1.5 | 47.3* | -2.1 | -5.4 | -4.0
O=C1/C(=C\c2cc(Cl)c(O)c(Cl)c2)SC(=S)N1Cc1ccccc1 | 18.4* | . | 12.3 | 17.5* | 17.7* | 54.5* | 14.5*
COc1ccc(-c2occ(C(=O)O)c2C(=O)O)cc1 | 25.8* | -2.8 | 3.8 | 10.2* | 18.2* | -3.9 | 22.4*
CC(OC(=O)c1c2c(nc3ccccc13)/C(=C\c1ccc3c(c1)OCO3)CCC2)C(=O)Nc1ccc(S(N)(=O)=O)cc1 (stereo not drawn) | 13.5* | . | 44.4* | 17.6* | 14.8* | 28.6* | 10.4*
CN(C)c1ccc(/C=C/C(=O)c2cc(Cl)ccc2O)cc1 | 19.8* | 7.3 | -7.9 | 15.0* | 24.3* | 34.5* | 22.3*
COc1cccc(/C=C/C(=O)NCc2ccc(S(N)(=O)=O)cc2)c1 | -4.3 | 0.8 | -3.5 | -3.2 | . | . | .
Cc1cc(C(=O)N/N=C/c2ccc(-c3ccc([N+](=O)[O-])cc3C)o2)n[nH]1 | -2.3 | -1.1 | 21.6 | -1.9 | . | . | .
CN1/C(=C\C=C2/C(=O)Oc3ccccc3C2=O)C(C)(C)c2ccccc21 | 12.6* | -7.7 | . | 9.6* | 30.6* | 45.1* | 24.3*
CCc1cc(=O)oc2cc(C)c(CN3CCCC3)c(O)c12 | 20.1* | 85.6* | 17.2 | 15.5* | 17.6* | -0.8 | 8.8*
O=C1CCN2C=Nc3cccc4ccc1c2c34 | 12.1* | -7.2 | 5.2 | 12.1* | 31.6* | 28.5* | 24.4*
CN1CCN(S(=O)(=O)c2ccc(-c3ccc(Cl)cc3)cc2)CC1 | 42.0* | -5.3 | -4.6 | 10.7* | 4.4 | -4.1 | -3.1
CN(C)S(=O)(=O)N(CC(=O)Nc1ccc(S(=O)(=O)N2CCCC2)cc1)c1ccccc1 | -1.9 | 31.4 | -7.5 | -1.4 | . | . | .
CC(C)C[C@H]1CNC(=S)N1C[C@H]1CCCN1C[C@H](Cc1ccc(O)cc1)N1C[C@H](CC(C)C)N(CC2CCCCCC2)C1=S | . | . | 23.7 | . | . | . | .
O=C(Nc1cccc([N+](=O)[O-])c1)C1CCN(C(=O)Cc2ccccc2)CC1 | -0.1 | -7.2 | -7.7 | 1.4 | . | . | .
O=C(COC(=O)c1n[nH]c2ccccc12)NCCc1ccccc1 | . | . | -3.3 | . | . | . | .
CCOC(=O)c1cnc2c(Cl)cccc2c1NCCN1CCOCC1 | -2.1 | -1.7 | -6.1 | 2.3 | . | . | .
CC(C)c1ccc(/C=c2\sc3n(c2=O)C(N)=C(C#N)C(c2ccc(C(C)C)cc2)C=3C(N)=O)cc1 (stereo not drawn) | . | . | 25.0 | . | . | . | .
CC(C)n1cc(/C=N/Nc2ccc(Cl)c(C(=O)O)c2)c2ccccc21 | 34.6* | -66.8 | 16.9 | 10.2* | 8.0* | -3.9 | 27.6*
C[n+]1cc(C(=O)N2CCCCC2)ccc1/C=C/c1c[nH]c2ccccc12 | 4.9* | -8.7 | 14.0 | 7.2 | 13.8* | 0.5* | 5.6*
Cc1ccc(NC(=O)C2C(c3ccccc3)C=CC(c3ccccc3)C2C(=O)O)cc1 (stereo not drawn) | 85.3* | -8.5 | -2.6 | 45.5* | 6.8 | -3.5 | 61.2*
